{"source": "ChEMBL document CHEMBL3393048", "about": "“Discovery of potent cytotoxic ortho-aryl chalcones as new scaffold targeting tubulin and mitosis with affinity-based fluorescence” (J Med Chem, 2014)", "key": {"HepG2": {"test_system": "HepG2", "assay": "Antiproliferative activity against human HepG2 cells after 48 hrs by SRB method", "assay_type": "functional, cell-based", "details": "HepG2, 48 h", "in_short": "(§1)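 SRB assay. Cells in DMEM high glucose with 10% FBS were seeded at 5000/well and grown 24 h; a day-0 plate was fixed at that point. Compounds were added in triplicate for 48 h. IC50 came from nonlinear regression of dose–response curves from at least two independent experiments.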"}, "SW480": {"test_system": "SW480", "assay": "Antiproliferative activity against human SW480 cells after 48 hrs by SRB method", "assay_type": "functional, cell-based", "details": "SW480, 48 h", "in_short": "as §1"}, "A2780 [1]": {"test_system": "A2780", "assay": "Antiproliferative activity against human A2780 cells after 48 hrs by SRB method", "assay_type": "functional, cell-based", "details": "A2780, 48 h", "in_short": "as §1"}, "MCF7 [2]": {"test_system": "MCF7", "assay": "Antiproliferative activity against doxorubicin-resistant human MCF7 cells after 48 hrs by SRB method", "assay_type": "functional, cell-based", "details": "MCF7, 48 h", "in_short": "as §1"}, "[3]": {"assay": "Antiproliferative activity against human HCT8 cells after 48 hrs by SRB method", "assay_type": "functional, cell-based", "details": "HCT-8, 48 h", "in_short": "as §1"}, "A2780 [4]": {"test_system": "A2780", "assay": "Drug resistance index, ratio of IC50 for taxol-resistant human A2780 cells to IC50 for human A2780 cells", "assay_type": "functional", "in_short": "(§2)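 Drug resistance index = IC50 in the resistant line / IC50 in its parental line. […] Pairs: A549/CDDP vs A549, MCF-7/DOX vs MCF-7, A2780/TAX vs A2780, HCT-8/VCT vs HCT-8.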"}, "[5]": {"assay": "Drug resistance index, ratio of IC50 for vincristine-resistant human HCT8 cells to IC50 for human HCT8 cells", "assay_type": "functional, HCT-8", "in_short": "as §2"}, "Tubulin": {"molecular_target": "Tubulin", "assay": "Inhibition of tubulin polymerization (unknown origin) by DAPI staining-based fluorescence microscopy", "assay_type": "protein-complex assay, Homo sapiens", "in_short": "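Purified tubulin (99% pure; 20 μM as supplied) mixed with compound in general tubulin buffer (80 mM PIPES pH 6.9, 2.0 mM MgCl₂, 0.5 mM EGTA) with 1 mM GTP, 20% glycerol and DAPI reporter. Polymerization tracked kinetically at 37 °C as fluorescence rise (ex 360, em 450 nm). Duplicate wells per concentration. IC50 from at least two independent experiments.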"}, "A549 [6]": {"test_system": "A549", "assay": "Cell cycle arrest in human A549 cells assessed as accumulation at G2/M phase at 125 nM after 24 hrs by Hoechst 33342 staining-based ArrayScanVTI analysis", "assay_type": "functional", "in_short": "(§3)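 A549 cells were seeded at 5000/well, cultured overnight, then treated 24 h over a 7.81–250 concentration series. Cells were fixed in prewarmed paraformaldehyde 10 min, permeabilized with Triton X-100, and nuclei stained with Hoechst 33342. Imaging was by ArrayScan VTI high-content analysis. Phase percentage = cells within a gated fluorescence intensity / total cells counted.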"}, "A549 [7]": {"test_system": "A549", "assay": "Cell cycle arrest in human A549 cells assessed as accumulation at G2/M phase at 7.81 to 250 nM after 24 hrs by Hoechst 33342 staining-based ArrayScanVTI analysis", "assay_type": "functional", "in_short": "as §3"}, "A549 [8]": {"test_system": "A549", "assay": "Drug resistance index, ratio of IC50 for cis-platinum-resistant human A549 cells to IC50 for human A549 cells", "assay_type": "functional", "in_short": "as §2"}, "MCF7 [9]": {"test_system": "MCF7", "assay": "Antiproliferative activity against human MCF7 cells after 48 hrs by SRB method", "assay_type": "functional, cell-based", "details": "MCF7, 48 h", "in_short": "as §1"}, "A549 [10]": {"test_system": "A549", "assay": "Antiproliferative activity against human A549 cells after 48 hrs by SRB method", "assay_type": "functional, cell-based", "details": "A549, 48 h", "in_short": "as §1, with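 “h. Cells were fixed with TCA at 4 °C for 1 h, stained with 0.4% SRB, and the dye was solubilized in 10 mM Tris pH 10.4. OD was read at 515 nm with day-0 OD subtracted.” for “h.”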"}, "MCF7 [11]": {"test_system": "MCF7", "assay": "Drug resistance index, ratio of IC50 for doxorubicin-resistant human MCF7 cells to IC50 for human MCF7 cells", "assay_type": "functional", "in_short": "as §2"}, "A549 [12]": {"test_system": "A549", "assay": "Antiproliferative activity against cis-platinum-resistant human A549 cells after 48 hrs by SRB method", "assay_type": "functional, cell-based", "details": "A549, 48 h", "in_short": "as §1, with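 “h. Cells were fixed with TCA at 4 °C for 1 h, stained with 0.4% SRB, and the dye was solubilized in 10 mM Tris pH 10.4. OD was read at 515 nm with day-0 OD subtracted.” for “h.”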"}, "[13]": {"assay": "Antiproliferative activity against human CNE2 cells after 48 hrs by SRB method", "assay_type": "functional, cell-based", "details": "CNE-2, 48 h", "in_short": "as §1"}, "[14]": {"assay": "Antiproliferative activity against vincristine-resistant human HCT8 cells after 48 hrs by SRB method", "assay_type": "functional, cell-based", "details": "HCT-8, 48 h", "in_short": "as §1, with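 “h. Cells were fixed with TCA at 4 °C for 1 h, stained with 0.4% SRB, and the dye was solubilized in 10 mM Tris pH 10.4. OD was read at 515 nm with day-0 OD subtracted.” for “h.”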"}, "A2780 [15]": {"test_system": "A2780", "assay": "Antiproliferative activity against taxol-resistant human A2780 cells after 48 hrs by SRB method", "assay_type": "functional, cell-based", "details": "A2780, 48 h", "in_short": "as §1"}, "A549 [16]": {"test_system": "A549", "assay": "Induction of apoptosis in human A549 cells assessed as necrotic cells at 0.25 uM after 48 hrs by Annexin V-FITC/propidium iodide staining-based flow cytometry (reference value: 0.06%)", "assay_type": "functional"}, "A549 [17]": {"test_system": "A549", "assay": "Induction of apoptosis in human A549 cells assessed as viable cells at 0.25 uM after 48 hrs by Annexin V-FITC/propidium iodide staining-based flow cytometry (reference value: 99.37%)", "assay_type": "functional", "details": "A549, 48 h, read-out: Activity"}, "A549 [18]": {"test_system": "A549", "assay": "Induction of apoptosis in human A549 cells assessed as early apoptotic cells at 0.25 uM after 48 hrs by Annexin V-FITC/propidium iodide staining-based flow cytometry (reference value: 0.47%)", "assay_type": "functional"}, "A549 [19]": {"test_system": "A549", "assay": "Cell cycle arrest in human A549 cells assessed as accumulation at G2/M phase at 31.25 nM after 24 hrs by Hoechst 33342 staining-based ArrayScanVTI analysis", "assay_type": "functional"}, "A549 [20]": {"test_system": "A549", "assay": "Induction of apoptosis in human A549 cells assessed as late apoptotic cells at 0.25 uM after 48 hrs by Annexin V-FITC/propidium iodide staining-based flow cytometry (reference value: 0.10%)", "assay_type": "functional"}, "Tubulin (Homo sapiens)": {"molecular_target": "Tubulin (Homo sapiens) (UniProt P68371+Q9H4B7+P0DPH7+P68366+Q13509+Q71U36+P04350+Q3ZCM7+P07437+P68363+Q9BQE3+Q6PEY2+Q13885+Q9BVA1+Q9BUF5)", "assay": "Inhibition of tubulin polymerization (unknown origin) at 5 uM by DAPI staining-based fluorescence microscopy", "assay_type": "protein-complex assay"}}, "note": "Active and inactive are the calls of the source. No cut-off for these calls is given here."}
{"smiles": "COc1ccc(/C=C/C(=O)c2ccccc2-c2ccc(F)cc2)cc1", "values": [{"measurement": "IC50", "setting": "HepG2", "value": 93, "unit": "nM"}, {"measurement": "IC50", "setting": "SW480", "value": 61, "unit": "nM"}, {"measurement": "IC50", "setting": "A2780 [1]", "value": 170, "unit": "nM"}, {"measurement": "IC50", "setting": "MCF7 [2]", "value": 120, "unit": "nM"}, {"measurement": "IC50", "setting": "[3]", "value": 220, "unit": "nM"}, {"measurement": "Ratio IC50", "setting": "A2780 [4]", "value": 4.1}, {"measurement": "Ratio IC50", "setting": "[5]", "value": 1}, {"measurement": "IC50", "setting": "Tubulin", "value": 1800, "unit": "nM"}, {"measurement": "Activity", "setting": "A549 [6]", "value": "Active"}, {"measurement": "Activity", "setting": "A549 [7]", "value": "Active"}, {"measurement": "Ratio IC50", "setting": "A549 [8]", "value": 1.1}, {"measurement": "IC50", "setting": "MCF7 [9]", "value": 670, "unit": "nM"}, {"measurement": "IC50", "setting": "A549 [10]", "value": 140, "unit": "nM"}, {"measurement": "Ratio IC50", "setting": "MCF7 [11]", "value": 0.29}, {"measurement": "IC50", "setting": "A549 [12]", "value": 210, "unit": "nM"}, {"measurement": "IC50", "setting": "[13]", "value": 53, "unit": "nM"}, {"measurement": "IC50", "setting": "[14]", "value": 230, "unit": "nM"}, {"measurement": "IC50", "setting": "A2780 [15]", "value": 690, "unit": "nM"}]}
{"smiles": "COc1cc2c(c(OC)c1OC)-c1ccc(OC)c(=O)cc1[C@@H](NC(C)=O)CC2", "note": "[COLCHICINE]", "values": [{"measurement": "Activity", "setting": "A549 [16]", "value": 6.93, "unit": "%"}, {"measurement": "viability at 0.25 µM", "setting": "A549 [17]", "value": 19.2, "unit": "%"}, {"measurement": "Activity", "setting": "A549 [18]", "value": 36.19, "unit": "%"}, {"measurement": "Activity", "setting": "A549 [19]", "value": "Active"}, {"measurement": "Activity", "setting": "A549 [20]", "value": 37.72, "unit": "%"}, {"measurement": "IC50", "setting": "A549 [10]", "value": 50, "unit": "nM"}]}
{"smiles": "COc1cc(/C=C/C(=O)c2ccccc2-c2ccc(F)cc2)ccc1O", "values": [{"measurement": "IC50", "setting": "HepG2", "value": 2800, "unit": "nM"}, {"measurement": "IC50", "setting": "SW480", "value": 6600, "unit": "nM"}, {"measurement": "inhibition", "setting": "Tubulin (Homo sapiens)", "value": "inactive"}, {"measurement": "IC50", "setting": "MCF7 [9]", "value": 4000, "unit": "nM"}, {"measurement": "IC50", "setting": "A549 [10]", "value": 7600, "unit": "nM"}, {"measurement": "IC50", "setting": "[13]", "value": 2500, "unit": "nM"}]}
